In ChEMBL document CHEMBL1135300, “The mechanism of the irreversible inhibition of estrone sulfatase (ES) through the consideration of a range of methane- and amino-sulfonate-based compounds” (Bioorg Med Chem Lett, 2002):

Key:
[1] = target: T1, Steryl-sulfatase (Homo sapiens) (UniProt P08842); assay: In vitro inhibition of estrone sulfatase at 1 mM.
T1 sequence (whole entry): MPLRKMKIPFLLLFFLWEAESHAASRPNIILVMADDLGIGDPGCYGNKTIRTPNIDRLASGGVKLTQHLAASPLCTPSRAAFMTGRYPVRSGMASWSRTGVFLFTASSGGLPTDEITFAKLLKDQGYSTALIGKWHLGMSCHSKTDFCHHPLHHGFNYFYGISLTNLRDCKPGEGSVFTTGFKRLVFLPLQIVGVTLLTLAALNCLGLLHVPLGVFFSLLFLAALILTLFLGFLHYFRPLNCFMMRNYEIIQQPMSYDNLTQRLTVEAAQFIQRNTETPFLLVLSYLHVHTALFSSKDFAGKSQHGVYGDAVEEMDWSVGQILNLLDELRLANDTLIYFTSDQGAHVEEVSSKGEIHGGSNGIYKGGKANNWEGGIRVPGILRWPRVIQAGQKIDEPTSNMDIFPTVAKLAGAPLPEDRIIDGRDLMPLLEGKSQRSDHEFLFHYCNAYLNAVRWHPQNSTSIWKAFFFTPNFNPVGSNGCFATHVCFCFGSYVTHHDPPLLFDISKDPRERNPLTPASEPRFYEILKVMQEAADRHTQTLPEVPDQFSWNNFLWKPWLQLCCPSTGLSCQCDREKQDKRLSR
Procedure, shortened: (§1)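 ³H-estrone sulfate (750,000 dpm per tube) with inhibitors from ethanol stock, ethanol evaporated under nitrogen. Placental microsomes in 0.05 M Tris–HCl, pH 7.2, were prewarmed 5 min at 37 °C, then added; 1 mL total, incubated 20 min at 37 °C. Toluene quench, extraction, and scintillation counting of product. Triplicates; no-inhibitor controls; boiled-microsome blanks.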

[2] = target: T2, Steryl-sulfatase (Homo sapiens, UniProt P08842); assay: In vitro inhibition of estrone sulfatase.; procedure, shortened: as §1
T2 sequence (P08842 whole entry): T1 sequence (whole entry)

[3] = target: T1, Steryl-sulfatase (Homo sapiens); assay: In vitro inhibition of estrone sulfatase at 10 mM.; procedure, shortened: as §1

Which inhibition [1] does the source give for `NS(=O)(=O)OCC(Cl)Cl` here?
The inhibition was 30%.

`N#Cc1ccc(OS(N)(=O)=O)cc1` was tested. Which IC50 [2] did it give?
The IC50 was 300 uM l-1.

And the inhibition [1]?
The inhibition was 74.4%.

Which inhibition [1] does the source give for `CCCCCCCCCCCCOS(C)(=O)=O` here?
Its inhibition is 17%.

`NS(=O)(=O)Oc1cccc([N+](=O)[O-])c1` was tested. Which IC50 [2] did it give?
The IC50 was 120 uM l-1.

What about the inhibition [1] of the same compound?
The inhibition was 90.4%.

`CCCCCCCCOS(N)(=O)=O` was tested. Which inhibition [3] did it give?
The inhibition was 0%.

Which results are given for `NS(=O)(=O)Oc1ccccc1` [PHENYLSULFAMATE]?
IC50 [2]: > 10000 uM l-1; inhibition [1]: 29.7%

Which inhibition [3] does the source give for `CCCCCCCOS(N)(=O)=O` here?
Its inhibition is 0%.

How did the IC50 [2] turn out when `NS(=O)(=O)Oc1ccc([N+](=O)[O-])cc1` was run?
The IC50 was 330 uM l-1.

And the inhibition [1]?
The inhibition was 82.5%.

How did the inhibition [1] turn out when `NS(=O)(=O)OCCCl` was run?
The inhibition was 15%.

Which results are given for `NS(=O)(=O)Oc1cccc(Cl)c1`?
IC50 [2]: 537 uM l-1; inhibition [1]: 62%

Which results are given for `NS(=O)(=O)Oc1cccc(F)c1`?
IC50 [2]: 2089 uM l-1; inhibition [1]: 79.6%

How did the IC50 [2] turn out when `NS(=O)(=O)Oc1ccc(Br)cc1` was run?
Its IC50 is 912 uM l-1.

What about the inhibition [1] of the same compound?
Its inhibition is 50.8%.

With `CCCCCCCCCOS(C)(=O)=O` as the compound, how does the inhibition [1] read?
Its inhibition is 28%.

Which IC50 [2] does the source give for `NS(=O)(=O)Oc1cccc(I)c1` here?
Its IC50 is 120 uM l-1.

And the inhibition [1]?
The inhibition was 89.4%.

Which results are given for `N#Cc1cccc(OS(N)(=O)=O)c1`?
IC50 [2]: 191 uM l-1; inhibition [1]: 84.3%

Which IC50 [2] does the source give for `NS(=O)(=O)OCC(Cl)(Cl)Cl` here?
The IC50 was 750 uM l-1.

And the inhibition [1]?
Its inhibition is 60%.

How did the IC50 [2] turn out when `NS(=O)(=O)Oc1ccc(F)cc1` was run?
The IC50 was 537 uM l-1.

What about the inhibition [1] of the same compound?
The inhibition was 37%.

Which results are given for `NS(=O)(=O)Oc1ccc(Cl)cc1`?
IC50 [2]: 1585 uM l-1; inhibition [1]: 37.6%

`NS(=O)(=O)Oc1cccc(Br)c1` was tested. Which IC50 [2] did it give?
Its IC50 is 257 uM l-1.

And the inhibition [1]?
Its inhibition is 75.1%.

Which results are given for `NS(=O)(=O)Oc1ccc(I)cc1`?
IC50 [2]: 560 uM l-1; inhibition [1]: 66%

With `CCCCCCCCCOS(N)(=O)=O` as the compound, how does the inhibition [3] read?
The inhibition was 0%.

For `Cc1ccc(OS(N)(=O)=O)cc1`, which IC50 [2] is on record?
The IC50 was greater than 10000 uM l-1.

And the inhibition [1]?
Its inhibition is 27.4%.

How did the IC50 [2] turn out when `Cc1cccc(OS(N)(=O)=O)c1` was run?
The IC50 was 2089 uM l-1.

And the inhibition [1]?
The inhibition was 39.5%.
